Laboratory results: ChEMBL document CHEMBL1126671 (J Med Chem, 1993)

What was measured:
[1] = molecular target: Protein kinase C, PKC; classical (Rattus norvegicus, UniProt P05696+P68403+P63319); experiment: Inhibition of protein kinase C was evaluated as Inhibitory concentration; format: protein assay
Outline: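 Rat brain PKC; procedure as in earlier work; triplicate points per assay; IC50 is the mean of at least two independent assays.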

[2] = Inhibition of protein kinase A was evaluated as Inhibitory concentration
Outline: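 PKA from bovine heart; procedure as in earlier work; triplicate points per assay; IC50 is the mean of at least two independent assays.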

[3] = Inhibition of rat liver casein kinase II
[4] = (§1) Inhibition of rabbit muscle phosphorylase kinase (PhK); parameters: species or system Oryctolagus cuniculus
[5] = Antagonistic effect on allogenic mixed lymphocyte reaction; format: functional
Outline: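 Allogeneic mixed lymphocyte reaction run by a published method; triplicate points per assay; IC50 is the mean of at least three independent assays.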

[6] = molecular target: Proto-oncogene tyrosine-protein kinase Src (Homo sapiens, UniProt P12931); experiment: Inhibition of human p60 c-src
Chain of Proto-oncogene tyrosine-protein kinase Src (P12931 2-536 limits assumed): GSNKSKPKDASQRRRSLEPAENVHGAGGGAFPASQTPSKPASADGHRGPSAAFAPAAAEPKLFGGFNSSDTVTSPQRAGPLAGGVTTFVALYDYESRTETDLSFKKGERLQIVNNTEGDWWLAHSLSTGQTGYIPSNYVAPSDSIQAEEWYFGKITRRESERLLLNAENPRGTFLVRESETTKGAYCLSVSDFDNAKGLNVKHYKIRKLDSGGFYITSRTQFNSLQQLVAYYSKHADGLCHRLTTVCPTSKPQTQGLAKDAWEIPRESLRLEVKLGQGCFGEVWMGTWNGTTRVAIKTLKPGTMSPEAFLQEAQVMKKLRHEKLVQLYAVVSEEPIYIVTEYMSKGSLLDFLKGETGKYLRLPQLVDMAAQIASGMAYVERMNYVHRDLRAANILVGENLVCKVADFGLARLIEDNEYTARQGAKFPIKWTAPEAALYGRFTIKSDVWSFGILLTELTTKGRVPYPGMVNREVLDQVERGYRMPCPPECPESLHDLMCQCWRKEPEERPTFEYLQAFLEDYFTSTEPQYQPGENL
Outline: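 Human p60c-src (20 units) with angiotensin II substrate (60 µg), 10 µM [γ-32P]ATP, 10 mM MgCl2, in 50 mM HEPES, 0.1 mM EDTA, 0.015% Brij 35, pH 7.5; final DMSO 10%. Incubated 60 min at 30 °C, stopped with 40 mM EDTA. Aliquots spotted on phosphocellulose paper, washed with orthophosphoric acid, counted by liquid scintillation.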

[7] = Inhibition of human platelet protein kinase C (PKC)
[8] = molecular target: Tyrosine-protein kinase Lck (Homo sapiens, UniProt P06239); experiment: Inhibition of human p56 lck
Chain of Tyrosine-protein kinase Lck (P06239 whole entry): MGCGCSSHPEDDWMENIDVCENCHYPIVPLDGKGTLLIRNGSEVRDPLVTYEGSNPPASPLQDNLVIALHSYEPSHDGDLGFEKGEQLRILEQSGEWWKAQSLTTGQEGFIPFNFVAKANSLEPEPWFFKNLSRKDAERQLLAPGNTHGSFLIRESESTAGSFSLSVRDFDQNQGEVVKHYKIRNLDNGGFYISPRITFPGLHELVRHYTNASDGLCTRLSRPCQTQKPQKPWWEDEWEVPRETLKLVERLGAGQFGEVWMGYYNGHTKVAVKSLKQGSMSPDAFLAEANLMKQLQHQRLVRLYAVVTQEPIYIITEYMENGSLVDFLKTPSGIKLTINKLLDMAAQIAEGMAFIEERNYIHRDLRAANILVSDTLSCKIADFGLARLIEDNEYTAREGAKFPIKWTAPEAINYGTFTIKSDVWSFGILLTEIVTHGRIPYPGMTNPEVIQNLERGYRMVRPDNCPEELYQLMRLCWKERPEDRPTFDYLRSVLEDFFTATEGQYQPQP

Protein kinase C (PKC) = experiment: Inhibition of protein kinase C (PKC) of rat brain
[9] = Inhibition of human neutrophil protein kinase C (PKC)
Homo sapiens = species on record: Homo sapiens; experiment: Inhibition of TPA-stimulated 47-kDa protein phosphorylation in platelets; format: functional
Outline: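 Procedure as in earlier work; TPA-stimulated 47-kDa protein phosphorylation in platelets; triplicate points per assay; IC50 is the mean of at least three independent assays.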

[10] = molecular target: cAMP-dependent protein kinase (PKA) (Homo sapiens, UniProt P22694+P17612+P22612); experiment: Inhibition of human neutrophil protein kinase A (PKA); format: protein assay
[11] = molecular target: Protein kinase C, PKC; classical/novel; experiment: Antagonistic effect on TPA-stimulated CD3 down-regulation in T-cells; format: functional
Outline: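 Procedure as in earlier work; TPA-stimulated CD3 down-regulation in T-cells; triplicate points per assay; IC50 is the mean of at least two independent assays.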

[12] = as §1; parameters: species or system Oryctolagus cuniculus; remark: listed apart in the source
Outline: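 Rabbit muscle phosphorylase kinase; procedure as in earlier work; triplicate points per assay; IC50 is the mean of at least two independent assays.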

Compound | IC50 [1] [nM] | IC50 [2] [nM] | other results
Cn1cc(C2=C(c3c4n(c5ccccc35)CCNC4)C(=O)NC2=O)c2ccccc21 | 540 | 3200 | –
CNCC1CCn2c(c(C3=C(c4cn(C)c5ccccc45)C(=O)NC3=O)c3ccccc32)C1.Cl (stereo not drawn) | 9.8 | 4800 | –
CN(C)CC1CCn2c(c(C3=C(c4cn(C)c5ccccc45)C(=O)NC3=O)c3ccccc32)C1.Cl (stereo not drawn) | 42 | 8600 | IC50 [3]: > 100000 nM; IC50 [4]: 1100 nM; IC50 [5]: 540 nM; IC50 [6]: > 100000 nM; IC50 [7]: 45 nM; IC50 [8]: > 100000 nM; IC50 (Protein kinase C (PKC)): 42 nM; IC50 [9]: 32 nM; IC50 (Homo sapiens): 950 nM; IC50 [10]: 5900 nM
Cl.Cn1cc(C2=C(c3c4n(c5ccccc35)CC(CCN)CC4)C(=O)NC2=O)c2ccccc21 (stereo not drawn) | 23 | 4500 | –
Cn1cc(C2=C(c3cn(CCCN)c4ccccc34)C(=O)NC2=O)c2ccccc21 | 75 | – | –
Cn1cc(C2=C(c3c4n(c5ccccc35)CC(CN)C4)C(=O)NC2=O)c2ccccc21 (stereo not drawn) | 14 | 3900 | –
Cn1cc(C2=C(c3c4n(c5ccccc35)CCC(CCN)C4)C(=O)NC2=O)c2ccccc21 (stereo not drawn) | 47 | 24000 | –
Cn1cc(C2=C(c3c4n(c5ccccc35)CC[C@H](CN)C4)C(=O)NC2=O)c2ccccc21 | 4.1 | 12100 | –
Cn1cc(C2=C(c3c4n(c5ccccc35)CCC4)C(=O)NC2=O)c2ccccc21 | 210 | 68000 | –
Cn1cc(C2=C(c3c4n(c5ccccc35)CCCCC4)C(=O)NC2=O)c2ccccc21 | 450 | > 100000 | –
Cn1cc(C2=C(c3c4n(c5ccccc35)CC[C@@H](CN)C4)C(=O)NC2=O)c2ccccc21 | 10 | 900 | –
Cn1cc(C2=C(c3c4n(c5ccccc35)CCC(C[N+](C)(C)C)C4)C(=O)NC2=O)c2ccccc21 (stereo not drawn) | 49 | 92500 | –
Cn1cc(C2=C(c3c4n(c5ccccc35)CCC(CN)CC4)C(=O)NC2=O)c2ccccc21 (stereo not drawn) | 16.5 | 2600 | –
Cn1cc(C2=C(c3c4n(c5ccccc35)CC(N)CC4)C(=O)NC2=O)c2ccccc21 (stereo not drawn) | 135 | 4100 | –
Cn1cc(C2=C(c3c4n(c5ccccc35)CCC(N)C4)C(=O)NC2=O)c2ccccc21 (stereo not drawn) | 110 | 3300 | –
Cn1cc(C2=C(c3c4n(c5ccccc35)CCC(CN)C4)C(=O)NC2=O)c2ccccc21 (stereo not drawn) | 7.6 | 2800 | IC50 [3]: > 100000 nM; IC50 [5]: 470 nM; IC50 [6]: > 100000 nM; IC50 [7]: 12 nM; IC50 [8]: > 100000 nM; IC50 (Protein kinase C (PKC)): 7.6 nM; IC50 [9]: 4.8 nM; IC50 [11]: 600 nM; IC50 (Homo sapiens): 460 nM; IC50 [10]: 1200 nM; IC50 [12]: 1300 nM
Cn1cc(C2=C(c3c4n(c5ccccc35)CCCC4)C(=O)NC2=O)c2ccccc21 | 155 | 23000 | –
Cn1cc(C2=C(c3c4n(c5ccccc35)CCCC(CN)C4)C(=O)NC2=O)c2ccccc21 (stereo not drawn) | 272 | 34000 | –
Cn1cc(C2=C(c3c4n(c5ccccc35)CCC(N)CC4)C(=O)NC2=O)c2ccccc21 (stereo not drawn) | 100 | 2400 | –
Cn1cc(C2=C(c3c4n(c5ccccc35)CC(CN)CCC4)C(=O)NC2=O)c2ccccc21 (stereo not drawn) | 400 | 12800 | –
Cn1cc(C2=C(c3c4n(c5ccccc35)CC(CN)CC4)C(=O)NC2=O)c2ccccc21 (stereo not drawn) | 15 | 1100 | –
CN[C@@H]1C[C@H]2O[C@@](C)([C@@H]1OC)n1c3ccccc3c3c4c(c5c6ccccc6n2c5c31)C(=O)NC4 [STAUROSPORINE] | – | – | IC50 [9]: 2.5 nM
